Assay outcomes as filed in PubChem.
Rows were chosen to be rich in hits. Some 2.5% of all compounds tested hit in one or more screens of this group.
NSD2 inh – blocks human histone methyltransferase NSD2; O96028; NSD2 peptide methylation, AlphaScreen, 120 min; inhibition, % at 12.5 µM; 310,000 compounds, 0.54% hits; AID 743445
dFosB act-1 – mouse delta FosB homodimer activation. purified delta FosB, TAMRA-CDK5 oligo fluorescence polarization; percent of positive-control signal above neutral wells. activation, % at 25 µM. 340,000 compounds, 0.99% hits;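 active means mean activation above about 17%, with every replicate also reaching it, limit read from the data, passing the limit was not always enough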
Target sequence (P13346 whole entry, looked up): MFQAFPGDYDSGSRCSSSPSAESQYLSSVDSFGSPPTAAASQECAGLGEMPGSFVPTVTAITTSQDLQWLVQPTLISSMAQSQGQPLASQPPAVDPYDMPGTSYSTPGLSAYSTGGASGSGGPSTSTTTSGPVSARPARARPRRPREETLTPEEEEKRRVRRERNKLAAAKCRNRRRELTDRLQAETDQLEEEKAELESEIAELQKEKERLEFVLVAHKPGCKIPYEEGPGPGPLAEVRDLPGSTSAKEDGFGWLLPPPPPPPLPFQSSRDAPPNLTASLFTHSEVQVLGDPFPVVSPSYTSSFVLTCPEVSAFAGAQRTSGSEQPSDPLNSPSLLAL
SR-BI HDL uptake – inhibitors of mouse SR-BI mediated HDL lipid uptake | Q61009 | ldlA[mSR-BI] CHO cells, DiI-HDL uptake fluorescence, 3 h | inhibition, % at 12.5 µM | 320,000 compounds, 0.96% hits;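 active means mean replicate inhibition of at least 70% and a set share of replicates each scoring 70 or more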;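 further: 0% = median of neutral control wells and 100% = median of positive control wells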
CDK5 inh – inhibitors of human CDK5/p35 kinase. AID 488839. inhibition, % at 10 µM. 330,000 compounds, 0.01% hits. Recombinant CDK5/p35, ADP-Glo luminescence, 60 min;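 active means highest replicate inhibition of at least 50% and at least 75% of replicates reaching 50%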;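 further: plate controls were DMSO neutral control for no effect and GW8510 at 10 µM for full effect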
SR-BI DiI-HDL act – activators of SR-BI mediated HDL lipid uptake; CHO ldlA[mSR-BI] cells, DiI-HDL uptake fluorescence, 3 h; 100 = double the neutral-control signal; activation, % at 12.5 µM; 320,000 compounds, 0.096% hits; AID 504775;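 active means mean replicate activation of at least 60% and every replicate at or above 60%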;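 further: 0% = median plate neutral-control signal and 100% = twice that signal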
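System: CHO ldlA[mSR-BI] cells / Medium: HEPES-buffered (25 mM, pH 7.4) F12 plus 0.5% BSA / Probe or stimulus: labelled HDL, 10 µg/mL / Doses: single compound concentration, delivered by pin transfer / Schedule: 3 h, 37 °C / Measured by: DiI fluorescence, bottom read / Measure: cell-associated DiI fluorescence as measure of HDL uptake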
DYRK1A inh – Dyrk1A (rat) kinase inhibition; ADP-Glo luminescence, NFATc1 peptide; inhibition, % at 12.5 µM; AID 504441; 310,000 compounds, 0.43% hits; Q63470;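 further: plate controls were vehicle with enzyme for no effect and no enzyme for full effect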
dFosB act-2 – delta FosB (mouse) homodimer activation; activation, % at 24.9 µM; 2,400 tested, under 10 active; shares compounds with dFosB act-1; purified delta FosB, TAMRA-CDK5 oligo fluorescence polarization; normalised: neutral wells 0, positive control 100; AID 588690;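 active means highest replicate activation at or above 34% and every replicate reaching that threshold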;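 further: higher polarization means more probe DNA bound by delta FosB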
Starred values were filed as active, the others as inactive. Unless noted, no stated cut-off is given here; in the data, active means inhibition above about 50%; inactive means the rest.

Results for O=C(NC1CCCCC1)NS(=O)(=O)c1ccc2c(c1)CCC2 ?
NSD2 inh: 1.1; dFosB act-1: -3.4; SR-BI HDL uptake: -16.3; CDK5 inh: 1.2; SR-BI DiI-HDL act: 16.3; DYRK1A inh: 0.0

What do the screens show for `O=C(NNC(=O)c1cccs1)c1cccc(F)c1`?
NSD2 inh: -2.1; dFosB act-1: -0.7; SR-BI HDL uptake: -12.5; CDK5 inh: -0.3; SR-BI DiI-HDL act: 12.5; DYRK1A inh: 3.0

How did COc1cc(/C=C/c2nc(N)nc(-c3ccccc3O)n2)cc(OC)c1OC do in these assays?
NSD2 inh: 1.9; dFosB act-1: 33.8*; SR-BI HDL uptake: 15.6; CDK5 inh: -3.5; SR-BI DiI-HDL act: -15.6; DYRK1A inh: -5.1; dFosB act-2: 3.5

What do the screens show for `Cc1cccc(NC(=O)CSc2ncnc3sc4c(c23)CCCC4)c1`?
NSD2 inh: -1.8

How did COc1ccc(-n2cc(CNCCN3CCOC3=O)c(-c3ccccc3Cl)n2)cc1 do in these assays?
NSD2 inh: -2.2; dFosB act-1: -1.3; CDK5 inh: 1.4; DYRK1A inh: 12.3

Results for CC1=C(C(=O)OCc2ccc3c(c2)OCO3)C(c2ccccc2OCc2ccccc2)NC(=O)N1 (stereo unspecified) ?
NSD2 inh: -1.5; dFosB act-1: -11.9; SR-BI HDL uptake: 51.5; CDK5 inh: -1.5; SR-BI DiI-HDL act: -51.5; DYRK1A inh: 12.2

How did O=S(=O)(CS(=O)(=O)c1ccccc1Br)c1ccccc1Br do in these assays?
NSD2 inh: 24.6

How did O=c1cc(CSc2nnc(-c3cccs3)o2)c2c(ccc3ccccc32)o1 do in these assays?
NSD2 inh: 4.0

Results for Cc1onc(-c2c(Cl)cccc2Cl)c1C(=O)Nn1cnnc1 ?
NSD2 inh: 12.0; dFosB act-1: 3.1; SR-BI HDL uptake: -18.6; CDK5 inh: -4.2; SR-BI DiI-HDL act: 18.6; DYRK1A inh: 2.7

How did COc1ccccc1C(=O)Nc1ccc(-c2nnn(CC(=O)NCc3ccco3)n2)cc1 do in these assays?
NSD2 inh: -2.4; dFosB act-1: 41.8*; SR-BI HDL uptake: 23.6; CDK5 inh: 1.7; SR-BI DiI-HDL act: -23.6; DYRK1A inh: -7.3; dFosB act-2: 6.7

Results for COc1ccc(Cl)cc1NC(=O)CSc1nc(NS(=O)(=O)c2ccc(C)cc2)cc(=O)[nH]1 ?
NSD2 inh: -2.7; dFosB act-1: 28.5*; SR-BI HDL uptake: -2.1; CDK5 inh: -1.2; SR-BI DiI-HDL act: 2.1; DYRK1A inh: -5.7; dFosB act-2: 1.5

How did Cc1cc(C)cc(NC(=O)CCc2nc3ccccc3[nH]2)c1 do in these assays?
NSD2 inh: -0.5; dFosB act-1: 28.2*; SR-BI HDL uptake: 5.0; CDK5 inh: -0.3; SR-BI DiI-HDL act: -5.0; DYRK1A inh: -6.8; dFosB act-2: -1.2

Results for O=C(CSc1nc(C2CC2)nc2ccccc12)Nc1ccccc1 ?
NSD2 inh: 5.9; dFosB act-1: 35.8*; SR-BI HDL uptake: 8.4; CDK5 inh: 1.1; SR-BI DiI-HDL act: -8.4; DYRK1A inh: 1.4; dFosB act-2: -1.5

What do the screens show for `CCOC(=O)c1cnc(SCC(=O)Nc2cc(C(F)(F)F)ccc2N2CCOCC2)nc1N`?
dFosB act-1: 20.5*; SR-BI HDL uptake: -11.0; CDK5 inh: -0.8; SR-BI DiI-HDL act: 11.0; DYRK1A inh: -1.0; dFosB act-2: -1.0

What do the screens show for `O=C(COC(=O)c1cc(S(=O)(=O)N2CCOCC2)ccc1Cl)c1ccc[nH]1`?
NSD2 inh: -0.2

What do the screens show for `O=C(CCc1ccccc1)NNC(=O)COc1ccccc1Cl`?
NSD2 inh: 1.7; dFosB act-1: -1.3; CDK5 inh: -0.5; DYRK1A inh: 15.2

Results for COc1ccc(C2c3ccc4ccccc4c3Oc3ncn(Cc4ccco4)c(=N)c32)cc1OC (stereo unspecified) ?
NSD2 inh: -0.4; dFosB act-1: 52.7*; SR-BI HDL uptake: -9.4; CDK5 inh: 0.2; SR-BI DiI-HDL act: 9.4; DYRK1A inh: 0.7; dFosB act-2: 5.2

Results for Cc1ccc2c(c1)N(C(=O)CCC(=O)Nc1ccccc1Cl)CC(C)O2 (stereo unspecified) ?
dFosB act-1: 0.2; SR-BI HDL uptake: 19.6; CDK5 inh: -0.7; SR-BI DiI-HDL act: -19.6; DYRK1A inh: 0.7

What do the screens show for `COc1ccccc1CN1CCNC(=O)C1CC(=O)N(C)Cc1nc(C)cs1` (stereo unspecified)?
NSD2 inh: 0.9; dFosB act-1: -3.2; SR-BI HDL uptake: -6.3; CDK5 inh: -2.8; SR-BI DiI-HDL act: 6.3; DYRK1A inh: 7.9

How did O=C(CN1CCCC1c1cccs1)Nc1cccc(S(=O)(=O)N2CCCC2)c1 (stereo unspecified) do in these assays?
NSD2 inh: 2.5; dFosB act-1: -17.7; SR-BI HDL uptake: 42.2; CDK5 inh: -0.4; SR-BI DiI-HDL act: -42.2; DYRK1A inh: 1.0

What do the screens show for `COC(=O)c1c(NC(=O)Cn2cc([N+](=O)[O-])cn2)sc2c1CCC2`?
NSD2 inh: -2.8; dFosB act-1: 27.3*; SR-BI HDL uptake: 36.0; CDK5 inh: 0.1; SR-BI DiI-HDL act: -36.0; DYRK1A inh: -1.1; dFosB act-2: 1.0

What do the screens show for `Cc1ccc(NC(=O)CSc2nnnn2-c2ccc3c(c2)OCO3)cc1C`?
NSD2 inh: 15.8; dFosB act-1: 40.4*; SR-BI HDL uptake: -17.0; CDK5 inh: 0.0; SR-BI DiI-HDL act: 17.0; DYRK1A inh: -0.3; dFosB act-2: 0.1

What do the screens show for `O=C(CN1CCN(CCN2C(=O)c3cccc4cccc(c34)C2=O)CC1)c1ccc(F)cc1`?
NSD2 inh: 1.1; dFosB act-1: 33.2*; SR-BI HDL uptake: 3.1; CDK5 inh: -0.2; SR-BI DiI-HDL act: -3.1; DYRK1A inh: 6.4; dFosB act-2: 2.2

Results for O=C(Nc1ccccc1Cc1ccccc1)C1CC(=O)N(c2ccc3c(c2)OCCO3)C1 (stereo unspecified) ?
NSD2 inh: 3.6; dFosB act-1: 35.7*; SR-BI HDL uptake: 2.7; CDK5 inh: -1.4; SR-BI DiI-HDL act: -2.7; DYRK1A inh: -2.4; dFosB act-2: -0.3
